Source: PubChem BioAssay
STAT1 inh: STAT1 signaling inhibition. NIH 3T3 STAT1-luciferase reporter, IFN-gamma, luminescence. inhibition, % at 5.5 µM. 200,000 compounds, 0.35% hits;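 active means inhibition above a set limit, the mean inhibition across all tested compounds plus 3 SD, cut at about 34% in these data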;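 further: 0% = IFN-gamma with DMSO and 100% = IFN-gamma with 300 µM nifuroxazide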
STAT3 blocker: reduces IL-6 driven STAT3 reporter signal | 190,000 compounds, 0.89% hits | inhibition, % at 5.5 µM | AID 862 | U3A cells, IL-6 STAT3-luciferase reporter, luminescence; host cell line lacks STAT1;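 active means inhibition above the mean inhibition across all screened compounds plus 3 SD, cut at about 44% in these data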;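 further: 0% = DMSO only wells and 100% = 100 µM nifuroxazide control wells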
MT stabilize HCS: microtubule stabilization, imaging screen. HeLa tubulin immunostaining HCS, 24 h; share of cells brighter than vehicle mean+2SD. % tubulin-high responders, % at 10 µM. 200,000 compounds, 0.83% hits. AID 2205;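 active means plate Z-score above 3 for both tubulin-high and condensed-nucleus cell shares, with cell loss under 80%, at 10 µM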;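 further: anti alpha tubulin signal scored within the nucleus-defined area of each cell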
bCat nuc transl: beta-catenin nuclear translocation modulation; 190,000 compounds, 0.3% hits; AID 1665; HeLa beta-catenin nuclear translocation, immunofluorescence imaging; nuclear translocation activity, % at 5 µM;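 active means nuclear translocation activity above 50% at 5 µM, with a well cell count of 50 or more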;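 further: per-cell ratio of nuclear to cytoplasmic median beta-catenin stain intensity; plate controls were DMSO negative control for no effect and GSK-3 inhibitor IX positive control for full effect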
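Test system: HeLa cells, endogenous beta-catenin; Compound: single 5 µM dose plus 0.02–20 µM confirmation series; Times: compound exposure 24 h at 37°C; Signal: fluorescence imaging of beta-catenin antibody stain plus DAPI; Read-out: % activation, nuclear-to-cytoplasmic median beta-catenin signal ratio per cell.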
STAT3 act-1: STAT3 signaling activation. U3A cells, IL-6 STAT3-luciferase reporter, luminescence; 100% = signal with IL-6 EC80 alone. activation (% of control), % at 5.6 µM. 190,000 compounds, 0.91% hits;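 active means activation above the screen-wide mean of compound activation plus 3 SD, cut at about 130% in these data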;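 further: 0% = background luminescence of wells with medium and substrate only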
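Assay system – human STAT1-deficient U3A cells with stable STAT3-luciferase reporter · Also added – IL-6 (33 ng/mL) · Schedule – compound 1 h, then IL-6 6 h at 37 °C · Technique – reporter luminescence signal · Evaluation – % activation versus median of IL-6-stimulated wells · Benchmarks – IL-6-only wells as 100% reference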
STAT3 act-2: confirmation of STAT3 signaling activators; potentiation (% of control), % at 5.7 µM; shares compounds with STAT3 act-1; 1,200 compounds, 64% hits; U3A STAT3-luciferase reporter, IL-6 potentiation, luminescence; U3A cells lack STAT1; 100 means same as IL-6 alone;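 active means percent activation of the STAT3 luciferase reporter above a set limit taken from the earlier primary screen, cut at about 130% in these data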;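 further: 0% = background signal of medium plus substrate and 100% = median of IL-6 with DMSO wells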
NFkB act STAT3ct: counter-screen for STAT3 activators: NF-kappaB activation; shares compounds with STAT3 act-1; AID 1309; activation (% of control), % at 5.7 µM; 1,200 compounds, 11% hits; human cells, NF-kappaB reporter activation; in the data active means activation above about 120%;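 further: reporter induced by TNF-alpha stimulation; 100% = median of stimulated DMSO wells and 0% = no signal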
STAT1 act STAT3c: activates STAT1, counter-screen to STAT3 activators. NIH 3T3 STAT1-luciferase reporter, IFN-gamma, luminescence. shares compounds with STAT3 act-1. activation (% of control), % at 5.7 µM. 1,200 compounds, 13% hits. AID 1318;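 active means activation above the solvent-only control well mean plus 3 SD, set per screening run, cut at about 120% in these data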;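 further: 100% = IFN-gamma with DMSO median signal so 100% means no change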
The depositor's hits bear a star; / = not tested or not shown. A selection: hits, their analogues and other compounds. The true share with any hit is near 2.4%.

SMILES	STAT1 inh	STAT3 blocker	MT stabilize HCS	bCat nuc transl	STAT3 act-1	STAT3 act-2	NFkB act STAT3ct	STAT1 act STAT3c
CC(=O)NC(CCS(C)(=O)=O)C(=O)N1CCc2ccccc21 (stereo unspecified)	-6	-41	3	0	137*	116	102	100
COc1cc2c(cc1OC)CN(CC(=O)Nc1ccccc1C#N)CC2	4	-64	1	1	159*	138*	104	94
COc1ccc(-c2c(N)n[nH]c2C)cc1OC	-3	5	6	-3	100	/	/	/
O=C(O)c1ccccc1C(=O)N1CC=C(c2ccccc2)CC1	8	8	2	0	97	/	/	/
CCOC(=O)c1sc(SC)c2c1CCCC2=O	/	/	/	1	/	/	/	/
CCN(CC)C(=O)CS(=O)(=O)CC(=O)Nc1cc(OCCOC)c(Cl)cc1Cl	4	4	3	-2	101	/	/	/
CCCOc1ccc(OCCOCCN2CCc3ccccc3C2)cc1	3	-9	2	/	106	/	/	/
Cc1oc(-c2ccccc2Cl)nc1CSc1nc2c(c(=O)[nH]1)CCC2	9	4	5	2	97	/	/	/
COc1cccc(/C=N/NC(=O)CCn2c3ccccc3c3ccccc32)c1	0	0	3	0	100	/	/	/
C=CCSc1nnc(-c2cc3c(s2)-c2ccccc2CC3)o1	-15	-55	2	2	151*	145*	109	116
O=C(COc1c(Br)cc(Br)c2cccnc12)N1CCCCC1	-1	-15	2	0	119	/	/	/
O=C(NCCCn1ccnc1)c1cc2c(ccc3ccccc32)o1	12	14	1	2	90	/	/	/
Cc1ccccc1-c1cc2c(nn1)-c1ccccc1C2=O	13	-53	2	3	145*	141*	101	96
CC1CCCC(C)N1C(=O)Cn1cc(/C=C2/C(=O)Nc3ccccc32)c2ccccc21 (stereo unspecified)	-4	-70	3	2	158*	151*	99	103
Cc1noc(/C=C/N(C)C)c1S(=O)(=O)N1CCc2ccccc21	6	-56	6	-2	151*	139*	103	97
COc1cc(C(=S)N2CCOCC2)ccc1OC(=O)/C=C/c1ccco1	-7	5	4	-1	107	/	/	/
N#Cc1c(C(F)(F)F)cc(-c2ccccc2)nc1SCCN1CCOCC1	11	-56	1	/	152*	146*	105	96
COc1ccccc1-c1cc(C(=O)N/N=C/c2cccs2)c2ccccc2n1	0	-49	2	/	139*	138*	105	97
CCc1ccccc1Nc1nc(N)nc(COC(=O)c2cccn2C)n1	-9	-44	1	-3	147*	150*	110	125*
O=C(Nc1nc2ccccc2n1CCN1CCCC1)c1ccc(Cl)cc1	-22	-55	2	-4	150*	143*	117	127*
COC(=O)c1cc2c(s1)-c1ccccc1CC2	-21	-64	3	-1	164*	150*	112	126*
CC(=O)NCCC(=O)N1CCc2c([nH]c3ccccc23)C1c1cccc(Cl)c1 (stereo unspecified)	-6	-55	4	-2	150*	143*	101	91
Cn1c(O)c(N=Nc2ccc(F)cc2)c2ccccc21	0	-54	2	-1	152*	165*	104	98
O=C(CSc1nc2c([nH]c3ccccc32)c(=O)n1-c1ccc(F)cc1)NCc1ccco1	14	-40	1	1	142*	119	94	87
COc1ccc(C2C(C#N)=C(N)N(c3cccnc3)C3=C2C(=O)CC(C)(C)C3)cc1OC (stereo unspecified)	6	20	3	-3	85	/	/	/
SMILES	STAT1 inh	STAT3 blocker	MT stabilize HCS	bCat nuc transl	STAT3 act-1	STAT3 act-2	NFkB act STAT3ct	STAT1 act STAT3c
CC(=C/c1ccco1)/C=N/NC(=O)c1ccncc1	/	/	/	3	/	/	/	/
CN(C1CCCCC1)S(=O)(=O)c1cccc(C(=O)OCC(=O)NC2CCCc3ccccc32)c1 (stereo unspecified)	4	2	6	-2	102	/	/	/
O=C(c1ccccc1)N1CCN2C(=O)c3ccccc3C12c1ccc(Cl)cc1 (stereo unspecified)	27	-376	2	1	418*	283*	112	75
O=C1c2ccccc2C(=O)N1OCc1ccccc1	-10	-40	4	/	137*	114	103	105
COc1ccc(-c2ccc(-c3nnc(-c4cc(OC)ccc4OC)o3)cc2)cc1	-1	-42	2	-4	138*	84	105	103
COc1ccc(N2C(=O)[C@@H]3[C@H](C2=O)[C@H](C(C)=O)N2c4ccccc4C=C[C@@H]32)cc1	/	/	/	0	/	/	/	/
CCC1=Nc2ccccc2NC2=C1C(=O)CCC2	-23	-77	2	1	166*	160*	119	123*
COc1cc(CNCc2c[nH]c3ccccc23)cc(OC)c1	11	10	4	-2	95	/	/	/
Cc1onc(-c2ccccc2)c1CNC(=O)C1COc2ccccc2O1 (stereo unspecified)	/	/	/	8	/	/	/	/
COc1cccc(NC(=O)CSc2nc3c([nH]c4ccccc43)c(=O)n2C)c1	23	-32	2	-3	139*	124	100	90
COc1ccc(CC(=O)NNC(=O)c2c(-c3ccccc3Cl)noc2C)cc1OC	/	/	/	0	/	/	/	/
Oc1ccc(N=C/C=C/c2cccc(Br)c2)cc1-c1nc2ccccc2s1	-49	-18	4	-1	113	/	/	/
CCC(C)Sc1nc2c([nH]c3ccccc32)c(=O)n1C (stereo unspecified)	12	-75	3	0	166*	124	103	100
COc1ccccc1NC(=O)c1[nH]c(C)c(C(C)=O)c1C	3	-60	2	2	162*	158*	105	97
Cc1cc(OCC(O)CNC(C)(C)C)ccc1Cl (stereo unspecified)	0	0	3	0	101	/	/	/
CCc1ccc(NC(=O)Cc2c(C(=O)O)n(C)c3ccccc23)cc1	1	5	1	0	98	/	/	/
O=C(CN1CCC2(CC1)OCCO2)c1c[nH]c2ccccc12	-3	-54	8	-1	148*	123	105	98
Cn1c2ccc(Cl)cc2c2nc3ccccc3nc21	-9	-75	4	/	173*	173*	118	131*
COc1cc(NC(=O)c2cc(C3CC3)on2)c(OC)cc1Cl	1	-60	2	/	159*	150*	103	98
CC(C)C1N=C(c2ccc3c(c2)OCO3)CC(c2ccccc2O)N1 (stereo unspecified)	12	-37	1	4	138*	126	108	90
Cc1ccc(Cl)cc1N1CCN(C(=O)Cc2c(C(=O)O)[nH]c3ccccc23)CC1	8	-45	2	-4	138*	123	106	93
